Activity calls are given as the source filed them. The calls are words filed in the database; no cut-off is given here.
Tests used:
[1] = Selectivity index, ratio of EC50 for human MRC-5 cells to EC50 for bloodstream-form Trypanosoma brucei; type: toxicity; conditions: read-out: Selectivity Index
[2] = Metabolic stability in CD1 mouse liver microsomes assessed as intrinsic clearance by UPLC-MS/MS analysis; type: ADME
In short: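 Compound at 0.5 μM incubated with female CD1 mouse liver microsomes (0.5 mg mL-1, 50 mM potassium phosphate pH 7.4). Reaction started with excess NADPH. Aliquots taken at 0, 3, 6, 9, 15, 30 min and quenched in acetonitrile with internal standard, then analysed by UPLC-MS/MS.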

[3] = Antiproliferative activity against human MRC5 cells in presence of 5% Co2 incubated for 69 hrs followed by resazurin addition further incubated for 4 hrs; type: toxicity, cell-based
Trypanosoma brucei [4] = experiment: Antiparasitic activity against bloodstream-form Trypanosoma brucei in presence of 5% Co2 incubated for 69 hrs followed by resazurin addition further incubated for 4 hrs; type: functional, organism-based
[5] = Kinetic aqueous solubility of the compound in DMSO by laser nephelometry; type: physicochemical; conditions: read-out: Kinetic_solubility
[6] = Metabolic stability in human liver microsomes assessed as intrinsic clearance by UPLC-MS/MS analysis; type: ADME
[7] = Selectivity ratio of IC50 for inhibition of Trypanosoma brucei GSK3 to EC50 for antiparasitic activity against bloodstream-stage Trypanosoma brucei; type: toxicity
Trypanosoma brucei [8] = experiment: Antiparasitic activity against bloodstream-stage Trypanosoma brucei measured after 73 hrs by resazurin assay; type: functional, organism-based
[9] = tested on: Trypanosoma brucei brucei; experiment: Antiparasitic activity against Trypanosoma brucei brucei S427 injected in NMRI mouse assessed as cure by measuring reduction in parasitemia at 100 mg/kg, for 4 days by stage I efficacy study; conditions: time 4.0 day
[10] = Cmax in NMRI mouse at 100 mg/kg, ip by UPLC-MS/MS analysis; type: ADME, organism-based; design: dose 100 mg/kg, route ip; conditions: in vivo
[11] = Cmax in NMRI mouse at 50 mg/kg, ip by UPLC-MS/MS analysis; type: ADME, organism-based; design: dose 50 mg/kg, route ip; conditions: in vivo
[12] = Free Cmax in NMRI mouse at 50 mg/kg, ip by UPLC-MS/MS analysis; type: ADME, organism-based; conditions: in vivo
[13] = Tmax in NMRI mouse at 50 mg/kg, ip by UPLC-MS/MS analysis; type: ADME, organism-based; conditions: in vivo
[14] = AUC in Sprague-Dawley rat at 10 mg/kg, po by UPLC-MS/MS analysis; type: ADME, organism-based; design: dose 10 mg/kg, route po; conditions: in vivo
In short: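 Oral gavage at 10 mg kg-1 free base in 10% DMSO/40% PEG400/50% water, 5 mL kg-1, to female NMRI mice (n = 3) or Sprague-Dawley rats. Blood drawn at 5, 15, 30 min and 1, 2, 4, 6, 8 h, mixed with two volumes of water, measured by UPLC-MS/MS. Parameters taken from the mean blood concentration–time curve.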

[15] = Free Cmax in Sprague-Dawley rat at 10 mg/kg, po by UPLC-MS/MS analysis; type: ADME, organism-based; conditions: in vivo
[16] = Free Cmax in NMRI mouse at 100 mg/kg, ip by UPLC-MS/MS analysis; type: ADME, organism-based; conditions: in vivo
[17] = tested on: Trypanosoma brucei brucei; experiment: Antiparasitic activity against Trypanosoma brucei brucei S427 injected in Sprague-Dawley rat assessed as cure by measuring reduction in parasitemia at 100 mg/kg, po twice daily for 4 days by stage I efficacy study; type: functional, organism-based; conditions: time 4.0 day
[18] = AUC in NMRI mouse at 50 mg/kg, ip by UPLC-MS/MS analysis; type: ADME, organism-based; design: dose 50 mg/kg, route ip; conditions: in vivo

Row | SMILES | CLH [2] | EC50 at 69 h [3] | further results
1 | Nc1nc(NC2CCCCC2)sc1C(=O)C1CCC1 | 21 mL/min/g | – | selectivity ratio [1]: 5
2 | CC(C)CC(=O)c1sc(Nc2ccc(F)cc2)nc1N | 8 mL/min/g | – | –
3 | Nc1nc(NC2CCCCC2)sc1C(=O)c1c(Cl)cccc1Cl | 4.1 mL/min/g | – | –
4 | Nc1nc(Nc2ccc(F)c(F)c2)sc1C(=O)COC1CC(F)(F)C1(F)F (stereo unspecified) | 5.2 mL/min/g | – | –
5 | CC(OCC(=O)c1sc(Nc2cccc(OC(F)F)c2)nc1N)C(F)(F)F (stereo unspecified) | – | 50 µM | selectivity ratio [1]: 2500; EC50 (Trypanosoma brucei [4]): 0.02 µM; solubility kinetic [5]: > 100 µg/mL
6 | Nc1nc(NC2CCCCC2)sc1C(=O)c1ccccc1F | 9.7 mL/min/g | 2 µM | –
7 | Nc1nc(NC2CCCCC2)sc1C(=O)c1ccncc1 | 4.1 mL/min/g | – | –
8 | CC(OCC(=O)c1sc(Nc2ccc3c(c2)OC(F)(F)O3)nc1N)C(F)(F)F (stereo unspecified) | 5 mL/min/g | 50 µM | solubility kinetic [5]: > 100 µg/mL
9 | CC(C)(C)CC(=O)c1sc(Nc2ccc(F)c(F)c2)nc1N | 4.6 mL/min/g | – | –
10 | Nc1nc(Nc2ccc(F)c(F)c2)sc1C(=O)CN1CCCC(F)(F)C1 | 33 mL/min/g | – | –
11 | CC(C)C(=O)c1sc(NC2CCCCC2)nc1N | 0.5 mL/min/g | – | –
12 | Nc1nc(Nc2ccccc2)sc1C(=O)c1ccccc1 | 12 mL/min/g | – | CLH [6]: < 0.5 mL/min/g
13 | CC(OCC(=O)c1sc(Nc2ccn(C)n2)nc1N)C(F)(F)F (stereo unspecified) | 10.8 mL/min/g | – | –
14 | Nc1nc(NC2CCCCC2)sc1C(=O)c1ccc(F)cc1 | 4.9 mL/min/g | – | –
15 | CC(C)(C)C(=O)c1sc(NC2CCCCC2)nc1N | 2.5 mL/min/g | – | Ratio IC50/EC50 [7]: 70; EC50 (Trypanosoma brucei [8]): 0.26 µM
16 | Nc1nc(Nc2ccc(F)c(F)c2)sc1C(=O)CN1CCCC1 | 2.1 mL/min/g | – | –
17 | Nc1nc(Nc2ccc(F)c(F)c2)sc1C(=O)COC(CF)CF | – | 50 µM | –
18 | CC(OCC(=O)c1sc(Nc2ccc(Cl)cc2)nc1N)C(F)(F)F (stereo unspecified) | 5.3 mL/min/g | 50 µM | solubility kinetic [5]: > 100 µg/mL
19 | Nc1nc(NC2CCCCC2)sc1C(=O)c1ccc(OC(F)F)cc1 | 2.9 mL/min/g | – | selectivity ratio [1]: 267; CLH [6]: 0.8 mL/min/g
20 | COC(C)(C)C(=O)c1sc(NC2CCCCC2)nc1N | 3.8 mL/min/g | – | –
21 | Nc1nc(NC2CCCCC2)sc1C(=O)c1cc(F)cc(F)c1 | 3.6 mL/min/g | – | –
22 | CC(C)(O)CC(=O)c1sc(Nc2ccc(F)c(F)c2)nc1N | 2.2 mL/min/g | – | Activity [9]: inactive; Cmax [10]: 36000 ng/mL; Cmax [11]: 18000 ng/mL; fCmax [12]: 2600 ng/mL; Tmax [13]: 30 min; AUC [14]: 470 µg·h/mL; fCmax [15]: 195 ng/mL; fCmax [16]: 5200 ng/mL; Activity [17]: inactive; CLH [6]: < 0.5 mL/min/g; AUC [18]: 1900 µg·h/mL
23 | CCOCC(=O)c1sc(Nc2ccc(F)c(F)c2)nc1N | – | 50 µM | –
24 | CC(C)(C)OCC(=O)c1sc(Nc2ccc(F)c(F)c2)nc1N | – | 50 µM | –
25 | COc1ccc(Nc2nc(N)c(C(=O)COC(C)C(F)(F)F)s2)cn1 (stereo unspecified) | 9 mL/min/g | 50 µM | solubility kinetic [5]: > 100 µg/mL

Row | SMILES | CLH [2] | EC50 at 69 h [3] | further results
26 | CC1CCCN1CC(=O)c1sc(Nc2ccc(F)c(F)c2)nc1N (stereo unspecified) | 5.2 mL/min/g | 50 µM | –
27 | Nc1nc(Nc2ccc(F)c(F)c2)sc1C(=O)CN1CCC(F)(F)CC1 | 9.3 mL/min/g | – | –
28 | Nc1nc(NC2CCCCC2)sc1C(=O)c1ccc(F)cc1F | 6.5 mL/min/g | – | –
29 | CC(C)OCCC(=O)c1sc(Nc2ccc(F)c(F)c2)nc1N | – | 50 µM | –
30 | CC(C)OCC(=O)c1sc(Nc2ccc(F)c(F)c2)nc1N | 9.3 mL/min/g | 50 µM | –
31 | O=C(c1cnc(NC2CCCCC2)s1)C1CCCCC1 | 15 mL/min/g | – | –
32 | Nc1nc(NC2CCCCC2)sc1C(=O)c1ccc(C(F)(F)F)cc1 | 1.4 mL/min/g | – | –
33 | Nc1nc(Nc2ccc(F)c(F)c2)sc1C(=O)CCN1CCOCC1 | 1.2 mL/min/g | – | –
34 | Nc1nc(NC2CCCCC2)sc1C(=O)c1ccc(F)c(F)c1 | 12 mL/min/g | – | –
35 | Nc1nc(Nc2ccc(F)c(F)c2)sc1C(=O)COC1CCC1 | 9 mL/min/g | 50 µM | –
36 | Nc1nc(Nc2ccc(F)c(F)c2)sc1C(=O)CN1C[C@H]2CC[C@@H](C1)O2 | 8.8 mL/min/g | 50 µM | –
37 | Nc1nc(Nc2ccc(F)c(F)c2)sc1C(=O)CN1CCCCC1 | 7.7 mL/min/g | – | –
38 | COC(C)(C)CC(=O)c1sc(Nc2ccc(F)c(F)c2)nc1N | 6.1 mL/min/g | 50 µM | –
39 | Nc1nc(NC2CCCCC2)sc1C(=O)c1ccccc1C(F)(F)F | 14 mL/min/g | – | –
40 | C[C@@H]1CN(CC(=O)c2sc(Nc3ccc(F)c(F)c3)nc2N)C[C@H](C)O1 | 8.1 mL/min/g | 50 µM | selectivity ratio [1]: 1000; EC50 (Trypanosoma brucei [4]): 0.05 µM
41 | CC(OCC(=O)c1sc(Nc2ccc(C(F)(F)F)cc2)nc1N)C(F)(F)F (stereo unspecified) | 2.3 mL/min/g | – | solubility kinetic [5]: > 100 µg/mL
42 | Nc1nc(Nc2ccc(F)c(F)c2)sc1C(=O)CN1C[C@@H]2C[C@H]1CO2 | 4.1 mL/min/g | 50 µM | –
43 | Nc1nc(Nc2ccccc2)sc1C(=O)c1ccc(F)cc1 | 7.3 mL/min/g | – | –
44 | CC(OCC(=O)c1sc(Nc2ccc(F)c(F)c2)nc1N)C(F)(F)F (stereo unspecified) | 7.4 mL/min/g | 50 µM | –
45 | CC(C)CC(=O)c1sc(Nc2ccc(F)c(F)c2)nc1N | 5.9 mL/min/g | – | CLH [6]: 3.2 mL/min/g
46 | Nc1nc(Nc2ccc(F)c(F)c2)sc1C(=O)CN1CCOCC1 | 4.7 mL/min/g | 50 µM | selectivity ratio [1]: 2000
47 | Nc1nc(NC2CCCC(O)C2)sc1C(=O)c1c(F)cccc1F (stereo unspecified) | 1.8 mL/min/g | – | –
48 | CC(OCC(=O)c1sc(Nc2ccc(C(F)(F)F)nc2)nc1N)C(F)(F)F (stereo unspecified) | – | 50 µM | –
49 | Nc1nc(NC2CCCCC2)sc1C(=O)C1CCCCC1 | 8.9 mL/min/g | – | –
50 | Nc1nc(Nc2ccc(F)c(F)c2)sc1C(=O)CN1CCCC1C(F)(F)F (stereo unspecified) | 26 mL/min/g | – | –
